T cell modulator: modulates CD8 T cell binding to vesicles. 2C CD8+ T cell-vesicle binding, flow cytometry; active compounds read low. response (vesicle binding), % at 7 µM. hit rate 0.068% among 330,000. AID 2052;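 active = response, share of CD8 T cells binding vesicles, and their 90th percentile fluorescence all below set limits, cut at about 80% in these data, passing the limit was not always enough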;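 note: values below 100% mean blocked vesicle binding to the CD8+ T cells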
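Test system: purified 2C TCR transgenic mouse naive CD8+ T cells. Probe or stimulus: QL9-peptide-loaded Drosophila micro-vesicles bearing Ld, ICAM-1 and B7-1. Incubation: binding step 1.5 h, 37 °C, antibody labelling 20 min, ice. Measured by: flow cytometry of vesicle-bound cells.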
Pemphigus Ab inh: human desmoglein-3 autoantibody binding inhibition; P32926; DSG3-coupled beads, scFv-anti-DSG3-GFP binding, flow cytometry; active compounds read low; hit rate 0.48% among 310,000; AID 588358; binding (percent of control), % at 10 µM;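 active = binding more than 3 SD below its plate's average and above zero; inconclusive = below that plate limit but binding exactly zero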;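 note: hits lower antibody fragment binding to DSG3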
Target sequence (P32926 whole entry, looked up, the tested form may be a part): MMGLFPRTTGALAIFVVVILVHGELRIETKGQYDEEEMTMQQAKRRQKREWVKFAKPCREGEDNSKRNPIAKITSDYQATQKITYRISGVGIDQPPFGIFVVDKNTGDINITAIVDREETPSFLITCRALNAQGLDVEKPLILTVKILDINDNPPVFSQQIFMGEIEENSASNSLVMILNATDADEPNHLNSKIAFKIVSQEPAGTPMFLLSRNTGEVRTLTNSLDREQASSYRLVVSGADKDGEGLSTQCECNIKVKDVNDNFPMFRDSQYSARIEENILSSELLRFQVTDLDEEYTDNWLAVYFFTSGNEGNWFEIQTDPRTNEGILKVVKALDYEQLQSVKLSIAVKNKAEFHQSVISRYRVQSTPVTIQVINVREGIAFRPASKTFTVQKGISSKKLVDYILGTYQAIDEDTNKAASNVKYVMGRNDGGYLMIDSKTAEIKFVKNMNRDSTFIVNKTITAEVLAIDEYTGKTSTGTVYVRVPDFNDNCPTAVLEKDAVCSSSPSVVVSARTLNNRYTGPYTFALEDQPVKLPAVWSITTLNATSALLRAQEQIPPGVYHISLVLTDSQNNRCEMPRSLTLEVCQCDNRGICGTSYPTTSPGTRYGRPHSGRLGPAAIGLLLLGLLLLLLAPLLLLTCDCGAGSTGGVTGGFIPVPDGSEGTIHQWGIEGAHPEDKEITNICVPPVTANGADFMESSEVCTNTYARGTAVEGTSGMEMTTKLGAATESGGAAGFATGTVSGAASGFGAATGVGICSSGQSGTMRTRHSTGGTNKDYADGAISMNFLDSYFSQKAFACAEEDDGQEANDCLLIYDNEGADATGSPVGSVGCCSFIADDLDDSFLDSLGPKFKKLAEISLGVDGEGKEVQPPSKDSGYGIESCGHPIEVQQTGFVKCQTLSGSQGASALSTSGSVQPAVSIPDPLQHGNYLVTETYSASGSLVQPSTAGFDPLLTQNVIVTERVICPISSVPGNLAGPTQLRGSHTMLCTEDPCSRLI
Arrestin-AP2 inh: blocks beta-arrestin peptide binding to AP2 adaptin; FITC-arrestin peptide / GST-AP2 beads, flow cytometry; AP2 beta2 appendage carries R879A mutation; inhibition, % at 10 µM; hit rate 0.31% among 340,000; AID 504490;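 active = inhibition above a set limit, near 3 SD of compounds lacking own fluorescence, cut at about 54% in these data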
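System: GST-AP2 R879A glutathione beads; medium: PBS, Tween 20 0.05%, BSA 0.1%; reagent: fluorescein-tagged arrestin peptide at 50 nM final; schedule: pre-incubation 12 min, peptide binding 1 h, room temperature; detection: flow cytometry, FL1 (488/535 nm); read-out: inhibition as reduced fluorescein signal on beads, percent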
LANA-H2A inh: blocks KSHV LANA binding to histone H2A/H2B | cell-free LANA-H2A/H2B peptide, fluorescence polarization | AID 2629 | inhibition, % (concentration not given with the values) | hit rate 0.6% among 320,000 | Q9QR71; in the data active = inhibition mostly above about 10%, no sharp cut-off; inactive = mostly below about 6.7%
HDAC3 inh: inhibitors of human histone deacetylase 3; O15379; recombinant HDAC3, fluorogenic peptide/trypsin coupled, fluorescence; hit rate 0.15% among 320,000; inhibition, % at 8.3 µM; AID 2718; in the data active = inhibition above about 26%, passing the limit was not always enough; inconclusive = no clear call, values can overlap the other calls
Numbers stand for hits; i = inactive; ? = inconclusive; nt = no result given; + = active, no number. Hits are enriched below; roughly 1.5% of the tested compounds scored in any of these assays.

SMILES	T cell modulator	Pemphigus Ab inh	Arrestin-AP2 inh	LANA-H2A inh	HDAC3 inh
O=C(O)C1(c2ccccc2)CCN(S(=O)(=O)c2ccccc2)CC1	i	i	i	1.5	i
Cc1cnc(C(=O)OC(C)C(=O)Nc2ccccc2-c2ccccc2)cn1 (stereo not drawn)	i	i	i	i	i
CNc1nnc(SCC(=O)N2c3ccccc3NC(=O)CC2C)s1 (stereo not drawn)	i	i	i	+	i
CCn1nc(NS(=O)(=O)c2ccccc2)c2cc3ccc(C)cc3nc21	i	i	i	i	i
COc1ccc(S(=O)(=O)Nc2ccc3c(c2)C(=O)N([C@@H](C)CO)C[C@@H](C)[C@H](CN(C)S(=O)(=O)c2ccc(F)cc2)OCCCC[C@H](C)O3)cc1	nt	i	nt	nt	nt
N#Cc1cccc(S(=O)(=O)NNC(=O)C23CC4CC(CC(C4)C2)C3)c1	58.3	i	i	i	i
CCCCN(C(=O)CC1CCCCC1)c1c(N)n(CC(C)C)c(=O)[nH]c1=O	i	i	i	71	i
Cn1cccc1/C=C(/C#N)C(N)=S	i	i	i	nt	nt
O=C(CSc1nc2ccccc2c(=O)n1-c1ccccc1F)NC1CCS(=O)(=O)C1 (stereo not drawn)	i	i	i	124	i
CN(C(=O)CSc1nc2ccccc2c(=O)n1C)C1CCS(=O)(=O)C1 (stereo not drawn)	i	i	i	20	i
COc1cc2[nH]c(C(=O)Nc3ccc(F)cc3)cc2c(OC)c1OC	i	i	i	i	i
COc1ccc(N2C(=O)CSC2c2cccc(F)c2)cc1 (stereo not drawn)	i	i	i	8.4	i
CCCCNC(=O)/C(C#N)=C/c1ccc2c(c1)OCCO2	0.0	i	i	i	i
CC1CCC2(CC1)NC(=O)N(CC(=O)Nc1ccc(F)cc1)C2=O (stereo not drawn)	i	i	i	37.8	i
COc1cc(/C=N/N2CCN(C3c4ccccc4-c4ccccc43)CC2)ccc1O	i	i	i	26	i
Cc1nc2ccccc2c(=O)n1/N=C/c1ccc(OC(F)F)cc1	i	i	i	i	i
CCCCNC(=O)Nc1nc2ccc(CC)cc2s1	i	106.5	i	i	i
COc1cccc(Nc2nc(C)cc(C)c2C#N)c1	i	i	i	i	i
CCCCN(C)S(=O)(=O)c1cc2c(cc1Br)CCN2C(=O)C1CC1	nt	i	i	nt	nt
CCOC(=O)C1=C(COC(=O)c2ccccc2OC)NC(=O)NC1C (stereo not drawn)	nt	i	i	nt	nt
COC(=O)[C@H](CCSC)NC(=O)Cn1cnc2c(SC)nc(N)nc21	i	i	i	i	i
COc1ccccc1C(=O)Nc1nnc(C)s1	i	i	i	i	i
CCCCN1C=C(C(=O)OC)C(c2ccccc2C(F)(F)F)C(C(=O)OC)=C1	i	-28	i	i	i
C/C(=N\NC(=O)CCCCCNC(=O)c1ccccc1)c1ccccc1O	i	i	i	i	i
CCN1CCN(S(=O)(=O)c2ccc(C(C)(C)C)cc2)CC1	i	i	i	13	i
SMILES	T cell modulator	Pemphigus Ab inh	Arrestin-AP2 inh	LANA-H2A inh	HDAC3 inh
Cc1ccc(C(=O)c2coc3cc([N+](=O)[O-])c(O)c([N+](=O)[O-])c23)cc1	i	19.9	i	i	i
On1c(-c2ccccc2)nc2ncccc21	i	73	i	i	i
CCC(=O)n1nc(-c2cccnc2)nc1NCc1ccc(F)cc1	i	i	i	i	29
COc1ccc(C2=NS(=O)(=O)N(C)C(C(=O)NCc3ccc4c(c3)OCO4)=C2)cc1OC	i	62.8	i	i	i
O=C(c1cccs1)n1nc(-c2ccccc2)nc1NCc1ccc(F)cc1	i	i	i	i	i
CCNC(=O)C1CC(=O)N(Cc2ccc3c(c2)OCO3)C(=Nc2ccc(OCC)cc2)S1 (stereo not drawn)	i	i	i	63.4	i
Cn1c(N)c(C(=O)COC(=O)c2ccc(-c3ccccc3)cc2)c(=O)n(C)c1=O	i	i	i	i	i
Cc1ccc(C)c(N(CC(=O)NC2CCCC2)C(=O)CCC(=O)Nc2cc(C)on2)c1	i	i	i	i	i
COc1cc(C(C)=O)ccc1OCC(=O)NCc1ccccc1CN1CCCC1	nt	i	nt	nt	nt
O=C(OCCOCCN=C1NS(=O)(=O)c2ccccc21)c1ccc(F)cc1	i	48.2	i	i	i
CN(CC(=O)Nc1ccc(F)c(F)c1F)C(=O)c1n[nH]c(=O)c2ccccc12	i	i	i	i	i
CCCOc1c(Br)cc(C(=O)OCC(=O)NC(=O)c2cccn2C)cc1OC	i	i	i	+	i
COc1ccc(C(=O)CCS(=O)(=O)c2ccc(C)cc2)cc1OC	i	i	i	i	i
CC1CN(CC(=O)Nc2ccc([N+](=O)[O-])cc2Br)CC(C)O1 (stereo not drawn)	i	i	i	+	i
CCCCN1C(=O)C2(OCCCO2)c2cccc(C)c21	i	i	i	18	i
Cc1oc(-c2ccc(Cl)cc2)nc1CS(=O)CC(=O)NCc1ccccc1 (stereo not drawn)	i	67	i	i	i
C[C@H](CO)N1C[C@H](C)[C@@H](CN(C)S(=O)(=O)c2ccccc2)Oc2ccc(NC(=O)CCC(F)(F)F)cc2C1=O	i	nt	i	28	i
COc1ccc(S(=O)(=O)NCC2CCCN(Cc3cccnc3)C2)cc1 (stereo not drawn)	i	i	i	i	i
Brc1ccc(CNCCCSc2ncccn2)cc1	i	i	i	i	35
CC(=O)Nc1ccc(N2C(=O)CSC2c2ccccc2)cc1 (stereo not drawn)	i	i	i	i	i
O=C(Nc1nc(-c2ccccc2)c(C(=O)c2ccccc2)s1)c1ccc(S(=O)(=O)N2CCCC2)cc1	i	-1.0	i	i	i
COc1ccc(N2CC(C(=O)Nc3nnc(SCC(=O)NCC4CCCO4)s3)CC2=O)cc1 (stereo not drawn)	i	i	i	34.4	i
COc1ccc(CCNC(=O)CCOc2ccc(C)cc2)cc1OC	i	i	i	i	i
COc1ccc2cc(C(=O)C3CCCN(C(=O)C4=NN(C)C(=O)CC4)C3)ccc2c1 (stereo not drawn)	i	i	i	i	i
Cc1ccc(NC(=O)C2CC(O)CN2C(=O)OCc2ccccc2)cc1C (stereo not drawn)	nt	i	i	nt	nt
SMILES	T cell modulator	Pemphigus Ab inh	Arrestin-AP2 inh	LANA-H2A inh	HDAC3 inh
CCCc1c(C(=O)NNc2ccccc2OC)cnn1-c1ccccc1	i	i	i	17.8	i
CC(C)N(C)CCOC(=O)/C=C/c1ccccc1	i	i	i	+	i
COCCCn1c(Cc2ccccc2)nnc1SCC(=O)N1CCCCC1	i	i	i	79.4	i
Fc1ccccc1N1CCN(C(c2ccccn2)c2nnnn2C2CCCCC2)CC1 (stereo not drawn)	i	i	i	12	i
O=C(CCc1nc2ccccc2c(=O)[nH]1)OCc1cccc(C(F)(F)F)c1	i	i	i	i	i
COCCc1nc2ccc(C(=O)N3CCCC(CCCO)C3)cc2o1 (stereo not drawn)	i	i	i	11.7	i
O=C(O)c1ccc(NC(=S)NC(=O)c2ccc(-c3ccccc3)cc2)cc1	i	30.7	i	i	i
CCC(C)c1ccc(OCC(=O)Nc2ccc(CN3CCOCC3)cc2)cc1 (stereo not drawn)	i	i	i	i	i
O=c1c2ccccc2nc(/C=C/c2cccc([N+](=O)[O-])c2)n1CCO	i	i	i	19	i
CCc1cccc(NC(=O)[C@@H]2CCCN2C2=NS(=O)(=O)c3ccccc32)c1	i	nt	i	i	i
Nc1ccc(CCc2nc3ccccc3o2)cc1	i	i	i	i	i
COC(CN(C)C(=O)c1ccc(CS(=O)(=O)c2ccccc2C)o1)OC	i	i	i	14	i

Screening results: PubChem, several laboratories
